Reference: article PMC8521395 (Journal of Antimicrobial Chemotherapy, 2021)
Each block holds one compound with its values, some of them ahead of it.

Tests used:
Type in all cases: cell-based, Escherichia coli
Strain SMR14350 = test: In vivo double-stranded DNA break visualization; details: ciprofloxacin 0.0125 mg/L, 4 h, AB medium, mean±SD of three determinations
In short: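 E. coli Gam-GFP reporter strain SMR14350 grown exponentially at 37°C in AB minimal medium (10 mg/L thiamine, 0.2% glucose, 0.5% casamino acids), diluted to OD450 0.05. PNA-peptide test compound (8 μM) or ciprofloxacin (0.0125 mg/L) added with anhydrotetracycline (10 mg/L) to induce Gam-GFP, for 4 h. Foci scored by fluorescence microscopy in three independent experiments (2553–3860 cells per condition).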

MG1655 = test: MIC determination by broth microdilution; details: MG1655, non-cation-adjusted Mueller-Hinton broth (MHB-I), low-binding plastic, 37°C, 18 h, turbidity OD595
NrdA protein = test: Western-blot analysis of NrdA protein level; details: 8 μM PNA-peptide, 3 h, AB medium, WT cells, band intensity relative to WT
[1] = tested on: WT carrying pCC:nrdAByfaE; test: Time-kill assay, WT carrying pCC:nrdAByfaE; details: 50 μM HU, 5 h, MHB-I
E. coli = test: MIC of chloramphenicol and nalidixic acid in AB medium; details: printed as the concentration equal to 10×MIC
WT E. coli cells = test: Macromolecular synthesis; details: nalidixic acid 40 mg/L (10×MIC), AB medium without casamino acids, single experiment

Compound: O=C(O)c1cn(C2CC2)c2cc(N3CCNCC3)c(F)cc2c1=O [ciprofloxacin]
percentage of cells with Gam-GFP foci (Strain SMR14350): 51.9 ± 6.9%

Compound: H-(KFF)3K-eg1-ATTGAT TGC G -NH2 [PNA5866]
MIC (MG1655): 16 µM | decrease of cellular NrdA protein level (NrdA protein): did not inhibit NrdA protein levels

Compound: NC(=O)NO [HU, hydroxyurea]
reduction in cfu/mL, HU alone [1]: < 1 log

10×MIC (E. coli): 80 µg/mL
Compound: O=C(N[C@H](CO)[C@H](O)c1ccc([N+](=O)[O-])cc1)C(Cl)Cl [chloramphenicol]

10×MIC (E. coli): 40 µg/mL
Compound: CCn1cc(C(=O)O)c(=O)c2ccc(C)nc21 [nalidixic acid]
DNA synthesis (DNA replication) (WT E. coli cells): faster cessation of DNA replication
